Measurements taken from paper PMC3288198 (ACS Chemical Biology, 2011).
Where two headings read alike, the source gives them in different places.

What was measured:
Assay type in all cases: biochemical
HDAC2 = HDAC2 (Homo sapiens, UniProt Q92769); assay: HDAC deacetylase homogenous fluorescence assay, HDAC2; settings: for Ki: read-out: HDAC2 Ki, converted from IC50 using Cheng-Prusoff equation
Outline: (§1)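 Baculovirus-expressed recombinant human enzyme (HDAC3 as HDAC3/N-CoR2 complex) incubated with serially diluted test compound over a 12-point titration. Substrate: acetylated AMC-K(Ac)GL. Deacetylated product cleaved by lysine peptidase to free MCA, read at ex 355/em 460 nm. Data normalised to control plate by plate. IC50 and SD from non-linear regression; Ki via Cheng-Prusoff, Ki = IC50/(1+[S]/Km).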

HDAC3/N-CoR2 = HDAC3/N-CoR2 (Homo sapiens, UniProt O15379); assay: HDAC deacetylase homogenous fluorescence assay, HDAC3
Outline: as §1

HDAC6 = target: T1, HDAC6 (Homo sapiens, UniProt Q9UBN7); assay: HDAC deacetylase homogenous fluorescence assay, HDAC6
T1 sequence (Q9UBN7 1-1215): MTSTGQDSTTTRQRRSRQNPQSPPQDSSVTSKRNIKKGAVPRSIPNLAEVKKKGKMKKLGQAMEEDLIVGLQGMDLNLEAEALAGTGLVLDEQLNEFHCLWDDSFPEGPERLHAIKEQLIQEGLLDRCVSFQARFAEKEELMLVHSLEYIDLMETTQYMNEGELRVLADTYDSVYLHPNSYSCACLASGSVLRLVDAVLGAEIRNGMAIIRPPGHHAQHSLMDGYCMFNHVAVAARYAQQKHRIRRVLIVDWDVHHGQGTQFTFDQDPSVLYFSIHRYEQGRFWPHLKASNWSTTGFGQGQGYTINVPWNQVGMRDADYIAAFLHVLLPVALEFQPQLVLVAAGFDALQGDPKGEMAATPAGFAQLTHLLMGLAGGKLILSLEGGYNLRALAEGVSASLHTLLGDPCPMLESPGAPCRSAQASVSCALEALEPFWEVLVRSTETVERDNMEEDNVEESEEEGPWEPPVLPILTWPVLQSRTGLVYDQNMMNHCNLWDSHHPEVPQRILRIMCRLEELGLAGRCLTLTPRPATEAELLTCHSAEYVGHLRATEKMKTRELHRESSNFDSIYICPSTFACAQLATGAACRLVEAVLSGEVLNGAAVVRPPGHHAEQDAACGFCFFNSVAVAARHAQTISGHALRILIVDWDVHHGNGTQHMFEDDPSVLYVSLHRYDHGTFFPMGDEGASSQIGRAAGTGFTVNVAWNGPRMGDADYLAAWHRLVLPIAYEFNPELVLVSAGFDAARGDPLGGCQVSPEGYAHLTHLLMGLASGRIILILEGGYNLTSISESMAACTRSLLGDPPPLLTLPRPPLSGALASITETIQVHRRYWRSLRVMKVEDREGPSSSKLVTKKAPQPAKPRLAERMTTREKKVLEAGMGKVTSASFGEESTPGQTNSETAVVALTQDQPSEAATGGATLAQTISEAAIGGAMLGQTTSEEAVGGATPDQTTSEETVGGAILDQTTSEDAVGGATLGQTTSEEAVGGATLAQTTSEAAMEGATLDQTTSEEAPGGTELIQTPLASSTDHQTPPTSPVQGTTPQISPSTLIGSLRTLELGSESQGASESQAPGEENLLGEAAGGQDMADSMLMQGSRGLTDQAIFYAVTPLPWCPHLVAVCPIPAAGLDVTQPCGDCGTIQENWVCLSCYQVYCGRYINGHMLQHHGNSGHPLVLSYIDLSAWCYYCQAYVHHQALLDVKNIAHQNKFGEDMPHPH
Outline: as §1

HDAC7 = target: T2, HDAC7 (Homo sapiens, UniProt Q8WUI4); assay: HDAC deacetylase homogenous fluorescence assay, HDAC7
T2 sequence (Q8WUI4 1-952): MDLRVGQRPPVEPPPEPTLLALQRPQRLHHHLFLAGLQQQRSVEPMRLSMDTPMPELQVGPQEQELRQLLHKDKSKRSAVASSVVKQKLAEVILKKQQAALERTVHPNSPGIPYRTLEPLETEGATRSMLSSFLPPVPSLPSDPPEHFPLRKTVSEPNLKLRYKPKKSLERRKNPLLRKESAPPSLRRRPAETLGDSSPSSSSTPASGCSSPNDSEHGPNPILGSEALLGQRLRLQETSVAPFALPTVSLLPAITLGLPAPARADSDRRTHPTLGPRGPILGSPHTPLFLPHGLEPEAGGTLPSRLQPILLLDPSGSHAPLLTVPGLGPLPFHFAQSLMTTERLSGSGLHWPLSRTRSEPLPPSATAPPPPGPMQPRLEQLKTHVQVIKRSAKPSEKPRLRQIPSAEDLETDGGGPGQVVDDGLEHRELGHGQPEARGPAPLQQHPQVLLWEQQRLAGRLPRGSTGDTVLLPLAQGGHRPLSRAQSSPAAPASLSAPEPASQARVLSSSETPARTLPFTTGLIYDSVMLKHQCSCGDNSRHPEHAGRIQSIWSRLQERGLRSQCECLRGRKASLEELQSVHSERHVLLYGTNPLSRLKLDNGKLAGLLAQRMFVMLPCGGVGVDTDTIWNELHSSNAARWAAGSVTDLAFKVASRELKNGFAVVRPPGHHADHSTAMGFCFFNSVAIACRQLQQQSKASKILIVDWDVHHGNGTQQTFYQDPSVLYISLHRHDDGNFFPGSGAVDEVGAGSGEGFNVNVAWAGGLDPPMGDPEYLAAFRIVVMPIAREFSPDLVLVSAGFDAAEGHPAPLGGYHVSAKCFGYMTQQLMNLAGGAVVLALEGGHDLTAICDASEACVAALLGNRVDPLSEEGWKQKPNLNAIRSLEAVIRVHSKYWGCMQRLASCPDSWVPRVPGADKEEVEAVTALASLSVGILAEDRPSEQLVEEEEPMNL

HDAC8 = target: T3, HDAC8 (Homo sapiens, UniProt Q9BY41); assay: HDAC deacetylase homogenous fluorescence assay, HDAC8
T3 sequence (Q9BY41 1-377): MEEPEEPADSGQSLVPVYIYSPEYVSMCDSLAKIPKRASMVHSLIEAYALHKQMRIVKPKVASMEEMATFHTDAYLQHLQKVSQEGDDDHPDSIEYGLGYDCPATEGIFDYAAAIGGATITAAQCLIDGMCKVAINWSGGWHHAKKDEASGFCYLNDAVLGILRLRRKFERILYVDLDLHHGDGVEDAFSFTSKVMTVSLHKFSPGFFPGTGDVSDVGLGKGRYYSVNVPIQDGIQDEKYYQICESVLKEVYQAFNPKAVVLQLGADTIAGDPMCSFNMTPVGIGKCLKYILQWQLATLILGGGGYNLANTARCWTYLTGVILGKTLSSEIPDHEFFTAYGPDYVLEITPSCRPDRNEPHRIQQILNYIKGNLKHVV
Outline: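 Recombinant human enzyme (HDAC5, 8, 9 baculovirus-expressed) incubated with serially diluted test compound over a 12-point titration. Substrate: trifluoroacetylated AMC-K(TFA)GL. Peptidase development releases MCA, read at ex 355/em 460 nm. Activity normalised to plate controls. IC50 and SD by non-linear regression; Ki by Cheng-Prusoff, Ki = IC50/(1+[S]/Km).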

[1] = read-out: HDAC2 IC50, 12 point titration, acetylated substrate
[2] = read-out: HDAC3 IC50, 12 point titration, acetylated substrate
[3] = read-out: HDAC3 Ki, converted from IC50 using Cheng-Prusoff equation
[4] = read-out: HDAC6 IC50, 12 point titration, acetylated substrate
[5] = read-out: HDAC6 Ki, converted from IC50 using Cheng-Prusoff equation
[6] = read-out: HDAC7 IC50, 12 point titration, trifluoroacetylated substrate
[7] = read-out: HDAC8 IC50, 12 point titration, trifluoroacetylated substrate
[8] = read-out: HDAC8 Ki, converted from IC50 using Cheng-Prusoff equation
[9] = read-out: HDAC7 Ki, converted from IC50 using Cheng-Prusoff equation

Chain of HDAC3/N-CoR2 (O15379 whole entry): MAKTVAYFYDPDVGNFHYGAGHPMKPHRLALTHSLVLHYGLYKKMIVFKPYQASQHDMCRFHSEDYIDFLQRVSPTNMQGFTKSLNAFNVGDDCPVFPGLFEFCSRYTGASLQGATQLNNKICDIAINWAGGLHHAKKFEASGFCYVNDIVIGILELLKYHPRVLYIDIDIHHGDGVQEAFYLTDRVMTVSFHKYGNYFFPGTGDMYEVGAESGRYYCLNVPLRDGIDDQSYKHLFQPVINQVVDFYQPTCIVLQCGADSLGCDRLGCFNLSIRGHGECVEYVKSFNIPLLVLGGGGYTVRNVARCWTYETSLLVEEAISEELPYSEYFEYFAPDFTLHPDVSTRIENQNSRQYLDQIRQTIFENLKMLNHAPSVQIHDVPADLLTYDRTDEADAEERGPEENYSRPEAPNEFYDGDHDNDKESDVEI
Chain of HDAC3/N-CoR2 (Q9Y618 395-489 partner limits assumed): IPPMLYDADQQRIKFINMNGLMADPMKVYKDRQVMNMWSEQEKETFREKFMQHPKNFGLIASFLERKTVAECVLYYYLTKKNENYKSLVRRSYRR
Chain of HDAC2 (Q92769 whole entry): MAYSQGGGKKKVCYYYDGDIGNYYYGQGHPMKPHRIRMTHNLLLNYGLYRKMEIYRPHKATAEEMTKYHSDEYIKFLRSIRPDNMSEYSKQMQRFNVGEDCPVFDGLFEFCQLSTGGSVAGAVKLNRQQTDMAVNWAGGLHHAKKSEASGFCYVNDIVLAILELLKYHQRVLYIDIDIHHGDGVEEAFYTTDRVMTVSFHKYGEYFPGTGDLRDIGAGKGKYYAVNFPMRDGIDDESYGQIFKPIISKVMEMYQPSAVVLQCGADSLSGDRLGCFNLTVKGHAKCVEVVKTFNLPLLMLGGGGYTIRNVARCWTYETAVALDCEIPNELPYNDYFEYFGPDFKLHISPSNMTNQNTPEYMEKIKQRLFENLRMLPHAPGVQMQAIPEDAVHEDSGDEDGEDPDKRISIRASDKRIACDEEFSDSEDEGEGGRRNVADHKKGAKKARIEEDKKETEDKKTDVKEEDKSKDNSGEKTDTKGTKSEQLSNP

| Structure (SMILES) | IC50 (HDAC2) | Ki (HDAC2) | IC50 (HDAC3/N-CoR2) | Ki (HDAC3/N-CoR2) | IC50 (HDAC6) | Ki (HDAC6) | IC50 (HDAC7) | Ki (HDAC7) | IC50 (HDAC8) | Ki (HDAC8) | IC50 (HDAC2; [1]) | IC50 (HDAC3/N-CoR2; [2]) | Ki (HDAC3/N-CoR2; [3]) | IC50 (HDAC6; [4]) | Ki (HDAC6; [5]) | IC50 (HDAC7; [6]) | IC50 (HDAC8; [7]) | Ki (HDAC8; [8]) | Ki (HDAC7; [9]) |
| --- | --- | --- | --- | --- | --- | --- | --- | --- | --- | --- | --- | --- | --- | --- | --- | --- | --- | --- | --- |
| O=c1c2ccccc2[se]n1-c1ccccc1 [Ebselen, 2-phenyl-1,2-benzisoselenazol-3(2H)-one] | 1.4 ± 0.3 µM | 0.08 µM | 2.1 ± 1.5 µM | 0.23 µM | 12.8 ± 2.6 µM | 3.1 µM | 10.9 ± 2.2 µM | 3.09 µM | 0.35 ± 0.2 µM |  |  |  |  |  |  |  |  |  |  |
| O=C1C(SCCO)=C(SCCO)C(=O)c2ccccc21 [NSC-95397, 2,3-bis[(2-Hydroxyethyl)thio]-1,4-naphthoquinone] | > 100 µM |  | > 100 µM |  | 12.7 ± 2.5 µM | 3.07 µM | 13.1 ± 4.3 µM | 3.72 µM | 1.3 ± 0.1 µM | 1.03 µM |  |  |  |  |  |  |  |  |  |
| COc1ccc2c(c1)CC[C@@H]1[C@@H]2CC[C@]2(C)[C@@H](NCCCCCCN3C(=O)C=CC3=O)CC[C@@H]12 [U-73122, 1-[6-[[(17beta)-3-methoxyestra-1,3,5([10])-trien-17-yl]amion]hexyl]-1H-pyrrole-2,5-dione] |  |  |  |  |  |  |  |  |  |  | > 100 µM | 6.2 ± 4 µM | 0.66 µM | 45.2 ± 12.6 µM | 11 µM | > 180 µM | 10.9 ± 3.1 µM | 8.63 µM |  |
| NC(N)=Nc1ccc2[nH]c3c(c2c1)C[C@@]1(O)[C@H]2Cc4ccc(O)c5c4[C@@]1(CCN2CC1CC1)[C@H]3O5 [GNTI, guanidinyl-naltrindole di-trifluoroacetate] |  | 1.48 µM |  |  |  |  |  |  |  |  | 26.2 ± 7.6 µM | 22.7 ± 3.1 µM | 2.43 µM | > 180 µM |  | 18.9 ± 1 µM | 2 ± 0.4 µM | 1.58 µM | 5.36 µM |
| OC[C@H]1O[C@H]([S-])[C@H](O)[C@@H](O)[C@@H]1O.[Au+] [Aurothioglucose, 1-thio-D-glucopyronaose gold salt] |  |  |  |  |  |  |  |  |  |  | > 180 µM | 11.5 ± 3.2 µM | 1.23 µM | 14.4 ± 5.8 µM | 3.49 µM | 22.4 ± 4.4 µM | 1.4 ± 0.3 µM | 1.11 µM | 6.35 µM |
